Test results: ChEMBL document CHEMBL4325899, “Synthesis and photocytotoxic activity of [1,2,3]triazolo[4,5-h][1,6]naphthyridines and [1,3]oxazolo[5,4-h][1,6]naphthyridines” (Eur J Med Chem, 2019)
Calls of active or inactive are those of the source. The calls are words filed in the database; no cut-off is given here.

Key:
[1] = system: MCF7; assay: Induction of lysosomal activation in human MCF7 cells at 2 uM after 2 hrs in absence of UV irradiation by Lysotracker Green DND 26 staining-based confocal microscopic analysis; format: cell-based; settings: mcf7, 2 h
Outline: (§1)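 MCF7 cells (4x10⁵) on glass slides were loaded with LysoTracker Green DND-26 (175 nM) for 45 min in phenol-red-free, serum-free medium, before 2 µM compound with or without UV activation. Cells were fixed in 2% PFA 20 min or 2 h after UV and imaged confocally (ex 488 nm, em 500–530 nm). Controls were untreated cells with and without irradiation, and cells given PMA (400 nM).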

[2] = system: MCF7; assay: Cell cycle arrest in human MCF7 cells assessed as accumulation of cells at G2/M phase at EC50 after 24 hrs under UV-irradiation by propidium iodide staining-based flow cytometric analysis (reference value: 26.3%); format: functional
[3] = Dark toxicity against human MCF7 cells preincubated for 5 mins followed by compound washout and measured after 72 hrs by MTT assay; format: cell-based
Outline: (§2)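 Cells were plated and allowed to attach overnight. Compounds were diluted in DMSO (0.5% final), with each concentration in triplicate, and applied for 5 min. Cells were then washed in PBS and given fresh medium. Without irradiation, cells were held 72 h at up to 50 μM. MTT (5 mg/mL stock) was added for 4 h, crystals were dissolved in SDS/HCl overnight, and absorbance was read at 540 nm. CC50 is the concentration killing 50% of cells, taken as the mean of at least three experiments.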

[4] = system: MCF7; assay: Induction of mitochondrial dysfunction in human MCF7 cells at 2 uM after 2 hrs in presence of UV irradiation by Mitotracker Orange CMTM-ROS staining-based confocal microscopic analysis; format: functional, cell-based
Outline: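 MCF7 cells (4x10⁵) were plated on glass slides for 24 h. They were then loaded with MitoTracker Orange CMTM-ROS (150 nM) for 45 min in phenol-red-free, serum-free medium, before 2 µM compound and UV photoactivation. Cells were fixed in 2% PFA 20 min or 2 h after UV and imaged confocally (ex 543 nm, em 560–620 nm). PMA (400 nM) served as ROS-inducer control.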

[5] = system: MCF7; assay: Cell cycle arrest in human MCF7 cells assessed as accumulation of cells at G0/G1 phase at EC50 after 24 hrs under UV-irradiation by propidium iodide staining-based flow cytometric analysis (reference value: 44.2%); format: functional
[6] = system: MCF7; assay: Induction of ROS generation in human MCF7 cells at 2 uM preincubated for 30 mins followed by irradiation at 1.5 J/cm2 for 2 hrs by H2DCFDA probe-based fluorescence assay; format: functional, cell-based
Outline: (§3)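 MCF7 cells (3x10⁴) were plated 24 h ahead to reach 80–90% confluence. Compounds were applied for 30 min in phenol-red-free, serum-free medium, and H2DCFDA (10 µM) was added 15 min before irradiation (1.5 J/cm², ~365 nm) or no irradiation. DCF fluorescence (485/535 nm) was read 2 h after light and expressed relative to untreated controls (100%). PMA (400 nM) served as positive control; three independent experiments.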

[7] = Solubility of the compound in DMSO; format: physicochemical
[8] = system: MCF-10A; assay: Phototoxicity against human MCF10A cells preincubated for 5 mins followed by compound washout and subsequent UV irradiation at 1.5 J/cm2 for 5 mins measured after 72 hrs by MTT assay; format: cell-based; settings: light or radiation study
Outline: (§4)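 Compounds were diluted in DMSO (0.5% final), applied in triplicate for 5 min, then washed out with PBS. After medium removal, cells were irradiated on ice for 5 min at 365 nm (1.5 J/cm²) and then kept 72 h at 37 °C. Viability was read by MTT at 540 nm and expressed relative to 0.5% DMSO controls given the same treatment. EC50 is the concentration killing 50%, as the mean ± SD of at least three experiments.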

[9] = system: MCF7; assay: Induction of apoptosis in human MCF7 cells assessed as necrotic cells at EC50 after 4 hrs in presence of photoirradiation by Annexin V-FITC/propidium iodide staining-based flow cytometric analysis relative to control; format: functional
[10] = Dark toxicity against human A375 cells preincubated for 5 mins followed by compound washout and measured after 72 hrs by MTT assay; format: cell-based, A-375; outline: as §2
[11] = system: MCF7; assay: Induction of apoptosis in human MCF7 cells assessed as apoptotic cells at EC50 after 4 hrs in presence of photoirradiation by Annexin V-FITC/propidium iodide staining-based flow cytometric analysis relative to control; format: functional
[12] = system: MCF7; assay: Induction of ROS generation in human MCF7 cells at 2 uM measured after 30 mins under dark condition by H2DCFDA probe-based fluorescence assay; format: cell-based; settings: mcf7, 0.5 h; outline: as §3
[13] = system: MCF7; assay: Phototoxicity against human MCF7 cells preincubated for 5 mins followed by compound washout and subsequent UV irradiation at 1.5 J/cm2 for 5 mins measured after 72 hrs by MTT assay; format: functional, cell-based; settings: MCF7, light or radiation study; outline: as §4
[14] = system: A-375; assay: Phototoxicity against human A375 cells preincubated for 5 mins followed by compound washout and subsequent UV irradiation at 1.5 J/cm2 for 5 mins measured after 72 hrs by MTT assay; format: functional, cell-based; settings: A-375, light or radiation study; outline: as §4
[15] = system: MCF7; assay: Induction of lysosomal activation in human MCF7 cells at 2 uM after 2 hrs in presence of UV irradiation by Lysotracker Green DND 26 staining-based confocal microscopic analysis; format: functional, cell-based; outline: as §1
[16] = Dark toxicity against human HT-29 cells preincubated for 5 mins followed by compound washout and measured after 72 hrs by MTT assay; format: cell-based; outline: as §2
[17] = system: MCF7; assay: Induction of apoptosis in human MCF7 cells assessed as viable cells at EC50 after 4 hrs in presence of photoirradiation by Annexin V-FITC/propidium iodide staining-based flow cytometric analysis (reference value: 95%); format: functional
[18] = system: MCF7; assay: Induction of ROS generation in human MCF7 cells at 0.5 to 2 uM measured after 30 mins under dark condition by H2DCFDA probe-based fluorescence assay; format: cell-based; settings: mcf7, 0.5 h; outline: as §3
[19] = system: MCF7; assay: Cell cycle arrest in human MCF7 cells assessed as accumulation of cells at subG1 phase at EC50 after 24 hrs under UV-irradiation by propidium iodide staining-based flow cytometric analysis (reference value: 4.8%); format: functional
[20] = Photogeneration of oxygen in aqueous acetonitrile/water solution at 2.3 x 10^-5M measured after 1 hr under 150W irradiation by ADPA probe based spectra analysis
[21] = Dark toxicity against human MCF10A cells preincubated for 5 mins followed by compound washout and measured after 72 hrs by MTT assay; format: cell-based, MCF-10A; outline: as §2
[22] = system: MCF7; assay: Cell cycle arrest in human MCF7 cells assessed as accumulation of cells at S phase at EC50 after 24 hrs under UV-irradiation by propidium iodide staining-based flow cytometric analysis (reference value: 24.7%); format: functional
[23] = system: HT-29; assay: Phototoxicity against human HT-29 cells preincubated for 5 mins followed by compound washout and subsequent UV irradiation at 1.5 J/cm2 for 5 mins measured after 72 hrs by MTT assay; format: functional, cell-based; settings: HT-29, light or radiation study; outline: as §4
[24] = Selectivity index, ratio of EC50 for human MCF10A cells under UV irradiation at 1.5 J/cm2 to EC50 for human MCF7 cells under UV irradiation at 1.5 J/cm2; format: toxicity; settings: MCF10A cells versus MCF7 cells, read-out: Ratio EC50
Outline: (§5)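 SI is the EC50 under irradiation in non-tumor MCF10A cells divided by the EC50 under irradiation in the tumor line. Both were MTT read-outs 72 h after 1.5 J/cm² at 365 nm.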

[25] = Selectivity index, ratio of EC50 for human MCF10A cells under UV irradiation at 1.5 J/cm2 to EC50 for human HT-29 cells under UV irradiation at 1.5 J/cm2; format: toxicity; settings: MCF10A cells versus HT-29 cells, read-out: Ratio EC50; outline: as §5
[26] = system: HT-29; assay: Phototoxicity index, ratio of CC50 for human HT-29 cells to EC50 for human HT-29 cells under UV irradiation at 1.5 J/cm2
[27] = Phototoxicity index, ratio of CC50 for human MCF10A cells to EC50 for human MCF10A cells under UV irradiation at 1.5 J/cm2; format: cell-based, MCF-10A; settings: read-out: Ratio CC50/EC50
[28] = system: A-375; assay: Phototoxicity index, ratio of CC50 for human A375 cells to EC50 for human A375 cells under UV irradiation at 1.5 J/cm2
[29] = Selectivity index, ratio of EC50 for human MCF10A cells under UV irradiation at 1.5 J/cm2 to EC50 for human A375 cells under UV irradiation at 1.5 J/cm2; format: toxicity; settings: MCF10A cells versus A375 cells, read-out: Ratio EC50; outline: as §5
[30] = system: MCF7; assay: Phototoxicity index, ratio of CC50 for human MCF7 cells to EC50 for human MCF7 cells under UV irradiation at 1.5 J/cm2
[31] = system: Human immunodeficiency virus 1; assay: Antiviral activity against HIV1 3B infected in human MT4 cells assessed as decrease in viral replication by p24 ELISA; format: functional; settings: Human immunodeficiency virus 1, 3B, read-out: CIC95

Structure (SMILES) | CC50 at 72 h [3] | solubility [7] | EC50 [8] | CC50 at 72 h [10] | EC50 [13] | EC50 [14] | CC50 at 72 h [16] | CC50 at 72 h [21] | EC50 [23] | selectivity ratio [24] | selectivity ratio [25] | Ratio CC50/EC50 [26] | selectivity ratio [27] | Ratio CC50/EC50 [28] | selectivity ratio [29] | Ratio CC50/EC50 [30] | other results
COc1ccc(-n2nnc3c4nc(C)ccc4c(C)nc32)cc1 | > 50 µM | Soluble | > 50 µM | > 50 µM | > 50 µM | > 50 µM | > 50 µM | > 50 µM | > 50 µM |  |  |  |  |  |  |  | Activity [1]: Non-Toxic; Activity [2]: 26.6%; Activity [4]: inactive; Activity [5]: 43.2%; Activity [6]: inactive; Activity [9]: 7%; Activity [11]: 4%; Activity [12]: Non-Toxic; Activity [15]: inactive; Activity [17]: 90%; Activity [18]: Non-Toxic; Activity [19]: 4.5%; Activity [20]: Active; Activity [22]: 25.7%
COc1cc(-c2nc3c(nc(C)c4ccc(-c5ccccc5)nc43)o2)cc(OC)c1OC | > 50 µM | Soluble | 4.38 µM | > 50 µM | 5.94 µM | 1.44 µM | > 50 µM | > 50 µM | 0.62 µM | 0.737 | 7 | >81 | > 11 | >35 | 3 | >8 | 
COc1ccccc1-c1ccc2c(C)nc3oc(-c4ccccc4)nc3c2n1 | > 50 µM | Soluble | 1.17 µM | > 50 µM | 1.32 µM | 0.633 µM | > 50 µM | > 50 µM | 0.197 µM | 0.884 | 6 | >254 | > 43 | >79 | 2 | >38 | 
O=C(c1cc(Cc2ccccc2)cc(CN2CCCS2(=O)=O)c1)c1ncc2cccnc2c1O |  |  |  |  |  |  |  |  |  |  |  |  |  |  |  |  | IC95 [31]: 0.39 µM
COc1ccc(-c2ccc3c(C)nc4c(nnn4-c4ccccc4)c3n2)cc1 | > 50 µM | Soluble | 0.099 µM | > 50 µM | 34 µM | 10.1 µM | > 50 µM | > 50 µM | 0.099 µM | 0.003 | 1.01 | >508 | > 505 | >5 | 0.009 | >1.5 | 
COc1ccccc1-c1ccc2c(C)nc3oc(-c4cc(OC)c(OC)c(OC)c4)nc3c2n1 | > 50 µM | Soluble | 1.86 µM | > 50 µM | 3.53 µM | 0.764 µM | > 50 µM | > 50 µM | 0.197 µM | 0.527 | 9 | >254 | > 27 | >65 | 2 | >14 | 
